Source: PubChem
KCNQ1 act – human KCNQ1 channel potentiation or activation | P51787 | CHO-K1 KCNQ1, thallium flux FluxOR fluorescence; active compounds read high | B-score at 10 µM | actives 0.35% (n = 310,000) | AID 2648;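 active = fluorescence ratio B-score, a plate-corrected score, at least three library SD, with initial intensity B-score within 5 SD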
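assay system = CHO-K1 cells stably expressing KCNQ1 | medium = assay buffer, equal DMSO in all wells | timing = 37 °C overnight plating, 90-min dark dye load, 20-min compound pretreatment | measured by = kinetic FluxOR thallium fluorescence, 10-s 1-Hz baseline, 110-s post-stimulus read | measure = fluorescence change relative to baseline, converted to B score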
KCNK3 block – human KCNK3 channel inhibition, primary screen. CHO-KCNK3 thallium flux, FluxOR fluorescence; active compounds read low. actives 0.84% (n = 340,000). B-score at 10 µM;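 active = B-score under library mean minus 4 SD, starting fluorescence ratio at most library mean plus 5 SD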;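 note: more negative B-score means stronger inhibition of thallium flux through KCNK3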
Target sequence (O14649 whole entry, looked up): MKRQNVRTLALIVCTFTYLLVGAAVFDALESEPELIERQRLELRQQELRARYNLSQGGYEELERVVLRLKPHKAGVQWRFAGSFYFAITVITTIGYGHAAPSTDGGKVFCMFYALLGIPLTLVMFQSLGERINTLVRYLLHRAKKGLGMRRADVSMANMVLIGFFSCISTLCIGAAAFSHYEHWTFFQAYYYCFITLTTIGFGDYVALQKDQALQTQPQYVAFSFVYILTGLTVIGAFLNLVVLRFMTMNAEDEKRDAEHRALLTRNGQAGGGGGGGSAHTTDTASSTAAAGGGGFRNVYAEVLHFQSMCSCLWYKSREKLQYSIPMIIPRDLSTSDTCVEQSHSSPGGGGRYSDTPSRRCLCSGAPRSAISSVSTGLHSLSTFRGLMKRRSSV
KCNQ1 block – blocks the human KCNQ1 potassium channel | AID 2642 | CHO-K1 KCNQ1, FluxOR thallium flux fluorescence; active compounds read high | B-score at 10 µM | P51787 | actives 1.3% (n = 310,000);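 active = compounds whose thallium flux B-score, printed positive for inhibition, exceeds three library SD while starting fluorescence stays within three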;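 note: channel opened by potassium depolarization with thallium stimulus after 20 min compound exposure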
KCNK9 inh – blocks the human KCNK9 two-pore domain potassium channel | HEK293 KCNK9, FluxOR thallium flux fluorescence; active compounds read low | Q9NPC2 | actives 1.2% (n = 310,000) | B-score at 10 µM;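 active = ratio B-score over 3 SD below the library mean, with starting fluorescence within 5 SD of its mean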;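 note: negative B-score means less thallium flux so channel inhibition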
Kir21 inh – inhibitors of mouse Kir2.1 inward-rectifier potassium channel; HEK293-Kir2.1, FluxOR thallium flux fluorescence; active compounds read low; B-score at 10 µM; actives 0.85% (n = 310,000);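 active = fluorescence ratio B-score at or below minus 3 SD of library scores, with starting-brightness B-score within 2 SD, cut at about -4.2 in these data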;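 note: channel flux triggered by added potassium and thallium sulfate stimulus; B-score of peak minus minimum fluorescence over baseline after thallium stimulus; more negative B-score means stronger Kir2.1 block with less thallium influx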
hERG protect – shields human hERG channel from block by proarrhythmic agents. CHO-hERG, FluxOR thallium flux, dofetilide IC70 present. AID 1511. actives 0.51% (n = 310,000). activation (rescue from dofetilide block), less the hit threshold, % at 10 µM. Q12809;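 active = activation above the mean of controls blocked by dofetilide plus 5 SD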;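 note: thallium influx through hERG after potassium depolarization seen as dye fluorescence rise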
An asterisk follows results filed as active. This is a sample that favours compounds with a hit; in the whole collection about 3.7% have one here.

Screening CCCOc1ccc(-c2c(C(=O)N/N=C/c3ccccc3OCC)nnn2-c2nonc2N)cc1 returned KCNQ1 act inactive, KCNK3 block inactive, KCNQ1 block inactive, KCNK9 inh inactive, Kir21 inh 0.19 and hERG protect 37*.
COc1ccccc1C(=O)OCC(=O)NC(=O)NCc1ccccc1 was read as KCNQ1 act inactive, KCNK3 block inactive, KCNQ1 block inactive, KCNK9 inh inactive, Kir21 inh -0.9 and hERG protect -6.
Fc1ccc(NC(=S)Nc2ccc(F)c(Cl)c2)cc1Cl was read as KCNQ1 act inactive, KCNK3 block -9.2*, KCNQ1 block 13*, KCNK9 inh -6.7*, Kir21 inh -5.4* and hERG protect -34.
`CN(C)CCNC(=O)c1onc(CSc2ccc(F)cc2)c1C(=O)NCCN(C)C` gave KCNQ1 act inactive, KCNK3 block inactive, KCNQ1 block inactive, KCNK9 inh inactive, Kir21 inh 0.7 and hERG protect -7.
For O=C(CCN1CCOCC1)NNC(=O)c1ccc([N+](=O)[O-])cc1[N+](=O)[O-] the results were KCNK3 block inactive.
Screening O=C(NNc1nc2c(F)cc(F)cc2s1)c1ccccc1 returned KCNQ1 act 61*, KCNK3 block inactive, KCNQ1 block inactive, KCNK9 inh inactive, Kir21 inh 0.28 and hERG protect -7.
c1ccc(-c2nc3nc4ccccc4nc3n2Cc2ccco2)cc1 was read as KCNQ1 act inactive, KCNK3 block inactive, KCNQ1 block inactive, KCNK9 inh inactive, Kir21 inh -0.71 and hERG protect -7.
Cc1nnc(Sc2cc(NCCCO)c([N+](=O)[O-])c3nonc23)s1 was read as KCNQ1 act inactive, KCNK3 block inactive, KCNQ1 block 10*, KCNK9 inh -7.2*, Kir21 inh -7.1* and hERG protect -24.
`c1ccc2nc(N3CCCC3)c(N3CCCCC3)nc2c1` gave KCNK3 block -10*.
Cc1ccc(OCC(=O)Nc2cccnc2Cl)cc1C was read as KCNQ1 act inactive, KCNK3 block inactive, KCNQ1 block inactive, KCNK9 inh inactive, Kir21 inh 0.9 and hERG protect -8.
Screening CC(C)CNC(=O)CN1C(=O)NC2(CCc3ccccc32)C1=O (configuration not stated) returned KCNQ1 act inactive, KCNK3 block inactive, KCNQ1 block inactive, KCNK9 inh inactive, Kir21 inh -0.62 and hERG protect -4.
For CCOc1ccc(C(=O)n2cc(C(=O)OC)c3ccccc32)cc1OCC the results were KCNQ1 act inactive, KCNK3 block inactive, KCNQ1 block inactive, KCNK9 inh inactive, Kir21 inh 0.13 and hERG protect -2.
`CC(=O)N(c1ccccc1)C(C(=O)c1ccccc1)c1ccccc1` (configuration not stated) gave KCNK3 block inactive.
`Cc1ccc(OCCCC(=O)Nc2nnc(C3CCCO3)s2)c(C)c1` (configuration not stated) gave KCNQ1 act inactive, KCNK3 block inactive, KCNQ1 block inactive, KCNK9 inh inactive, Kir21 inh -0.83 and hERG protect -7.
COc1ccc(NC(=O)c2nc[nH]c2C(=O)N2CCN(c3ccccc3)CC2)cc1 was read as KCNQ1 act inactive, KCNK3 block inactive, KCNQ1 block inactive, KCNK9 inh inactive, Kir21 inh 0.02 and hERG protect 5.7*.
Cc1nc2sccn2c(=O)c1S(=O)(=O)NCC1CCN(Cc2ccccc2Cl)CC1 was read as KCNQ1 act inactive, KCNK3 block inactive, KCNQ1 block inactive, KCNK9 inh inactive, Kir21 inh 0.53 and hERG protect -6.
